pIC50: −log10 of the molar value. Activity calls are given as the source filed them. The calls are words filed in the database; no cut-off is given here.
How the values were obtained:
Conditions in all cases: Homo sapiens
[1] = tested on: K562; assay: Inhibition of GGPTase1 in K562 cells assessed as Rap1a geranylgeranylation after 24 hrs; assay type: cell-based
Procedure, shortened: (§1)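 K562 cells (5 × 10^6 per 5 mL; RPMI-1640, 10% heat-inactivated FBS, 37 °C, 5% CO2) treated 24 h with bisphosphonates diluted in water. Untreated cells served as negative control and 10 µM lovastatin as positive prenylation control. Western blotting used pan-Ras antibody (farnesylation), Rab6 antibody (GGPTase II), and an antibody recognising only unmodified Rap1a (GGPTase I).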

[2] = tested on: K562; assay: Inhibition of DNA synthesis in K562 cells assessed as [3H]thymidine incorporation after 24 hrs; assay type: functional, cell-based
Procedure, shortened: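 K562 cells grown at 37 °C, 5% CO2 in RPMI-1640 with 10% heat-inactivated FBS. Cells at 2 × 10^5 per 200 µL exposed to bisphosphonates (diluted in water) for 24 h, pulsed with [3H]thymidine (0.04 µCi/well) for the last 2 h. Incorporation into DNA measured by liquid scintillation counting; IC50 for 24 h exposure.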

[3] = tested on: K562; assay: Inhibition of GGPTase2 in K562 cells assessed as Rab6 geranylgeranylation after 24 hrs; assay type: cell-based; procedure, shortened: as §1
[4] = tested on: K562; assay: Inhibition of Ras farnesylation in K562 cells by Western blot analysis after 24 hrs; assay type: functional, cell-based; procedure, shortened: as §1

| Structure (SMILES) | Activity [1] | pIC50 [2] | Activity [3] | Activity [4] |
| --- | --- | --- | --- | --- |
| CC(C)=CCC/C(C)=C/CC(C/C=C(\C)CC/C=C(\C)CNc1ccccc1C(=O)O)(P(=O)(O)O)P(=O)(O)O | Active | < 4.00 | Active | inactive |
| CC(C)=CCC/C(C)=C/CC(C/C=C(\C)CNc1ccccc1C(=O)O)(P(=O)(O)O)P(=O)(O)O | Active | < 4.00 | Active | inactive |
| C/C(=C\CC(P(=O)(O)O)P(=O)(O)O)CC/C=C(\C)CNc1ccccc1C(=O)O | inactive | < 4.00 | inactive | inactive |
